Data: ChEMBL document CHEMBL1124801, “Novel 3-hydroxy-2(1H)-pyridinones. Synthesis, iron(III)-chelating properties, and biological activity” (J Med Chem, 1990)

How the values were obtained:
Type in all cases: physicochemical
[1] = Distribution coefficient and iron(III) complex was measured at an aqueous phase buffered at pH 7.4 and octanol; details: octanol/water
In short: (§1)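 Spectrophotometric partition: ligands at about 0.1 mM in 20 mM Tris-HCl pH 7.4 shaken overnight with octan-1-ol at 25 °C. Octanol volume chosen to lower aqueous absorbance by 30–70%; three preparations used. Aqueous spectra read at 250–350 nm for free ligands and 350–600 for iron(III) complexes, the complexes formed with over 10-fold ligand excess over iron(III).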

[2] = Distribution coefficient was measured at an aqueous phase buffered at pH 7.4 and octanol; details: octanol/water; in short: as §1
[3] = pKa values was measured by spectrophotometric method
[4] = pKa values were measured by spectrophotometric method

Row | Distribution coefficient [1] | Distribution coefficient [2] | pKa [3] | pKa [4] | Structure (SMILES)
1 | 0.35 | 0.57 | 8.75 | – | CCCNC(=O)Cn1cccc(O)c1=O
2 | 1.67 | 1.57 | – | 8.99 | CCn1cccc(O)c1=O
3 | 3.74 | 2.12 | – | – | CCCCNC(=O)Cn1cccc(O)c1=O
4 | 234 | 6.17 | – | – | CC(C)n1cccc(O)c1=O
5 | 0.12 | 0.6 | – | – | Cn1cccc(O)c1=O
6 | 0.03 | 0.07 | – | – | CC(=O)N(O)CCCCCNC(=O)CCC(=O)N(O)CCCCCNC(=O)CCC(=O)N(O)CCCCCN [DEFEROXAMINE]

Second part, the compound before the results:

Row | Structure (SMILES) | Distribution coefficient [1] | Distribution coefficient [2] | pKa [3] | pKa [4]
7 | CC(C)NC(=O)Cn1cccc(O)c1=O | 0.11 | 0.46 | – | –
8 | CNC(=O)Cn1cccc(O)c1=O | 0.001 | 0.07 | – | –
9 | CCNC(=O)Cn1cccc(O)c1=O | 0.035 | 0.18 | – | –
10 | O=C(Cn1cccc(O)c1=O)NCCN(CCNC(=O)Cn1cccc(O)c1=O)CCNC(=O)Cn1cccc(O)c1=O | 0.008 | 0.025 | 8.7 | –
11 | CCCCn1cccc(O)c1=O | > 1000 | 16 | – | –
12 | CCCn1cccc(O)c1=O | 24.6 | 4.92 | – | –
